Test results reported in paper PMC10692386 (Acta Pharmaceutica Sinica. B, 2023).

Assays:
[1] = Cytotoxicity in mock-infected MT-4 cell cultures; format: cell-based; conditions: human, mock-infected MT-4 cells
WT HIV-1 = test: Anti-HIV-1 activity in MT-4 cells infected with HIV-1; format: cell-based; conditions: for EC50: Human immunodeficiency virus 1, MT4; for SI: selectivity index, the ratio of CC50/EC50, WT HIV-1
HIV-1 mutant Y181C = test: Anti-HIV-1 efficacy against mutant Y181C in MT-4 cells; format: cell-based; conditions: Human immunodeficiency virus 1, MT4, read-out: EC50 Y181C
In short: (§1)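 MT-4 cells were infected with HIV-1 RT mutant strains. EC50 was the concentration giving 50% protection against viral cytopathicity, averaged from at least three independent experiments. Cytotoxicity in mock-infected cultures was read by MTT.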

HIV-1 mutant L100I = test: Anti-HIV-1 efficacy against mutant L100I in MT-4 cells; format: cell-based; conditions: Human immunodeficiency virus 1, MT4, read-out: EC50 L100I
In short: as §1

WT HIV-1 RT = WT HIV-1 RT (Human immunodeficiency virus type 1 group M subtype B, UniProt P03366); test: Inhibition of WT HIV-1 RT; format: biochemical
HIV-1 mutant Y188L = test: Anti-HIV-1 efficacy against mutant Y188L in MT-4 cells; format: cell-based; conditions: Human immunodeficiency virus 1, MT4, read-out: EC50 Y188L
In short: as §1

[2] = tested on: HIV-1 mutant K103N + Y181C; test: Anti-HIV-1 efficacy against mutant K103N + Y181C in MT-4 cells; format: cell-based; conditions: Human immunodeficiency virus 1, MT4, read-out: EC50 K103N + Y181C
In short: as §1

HIV-1 mutant E138K = test: Anti-HIV-1 efficacy against mutant E138K in MT-4 cells; format: cell-based; conditions: Human immunodeficiency virus 1, MT4, read-out: EC50 E138K
In short: as §1

HIV-1 mutant K103N = test: Anti-HIV-1 efficacy against mutant K103N in MT-4 cells; format: cell-based; conditions: Human immunodeficiency virus 1, MT4, read-out: EC50 K103N
In short: as §1

CYP2D6 = CYP2D6 (Homo sapiens, UniProt P10635); test: Cytochrome P450 inhibition assay, CYP2D6; format: in vitro ADME
Chain of CYP2D6 (P10635 whole entry): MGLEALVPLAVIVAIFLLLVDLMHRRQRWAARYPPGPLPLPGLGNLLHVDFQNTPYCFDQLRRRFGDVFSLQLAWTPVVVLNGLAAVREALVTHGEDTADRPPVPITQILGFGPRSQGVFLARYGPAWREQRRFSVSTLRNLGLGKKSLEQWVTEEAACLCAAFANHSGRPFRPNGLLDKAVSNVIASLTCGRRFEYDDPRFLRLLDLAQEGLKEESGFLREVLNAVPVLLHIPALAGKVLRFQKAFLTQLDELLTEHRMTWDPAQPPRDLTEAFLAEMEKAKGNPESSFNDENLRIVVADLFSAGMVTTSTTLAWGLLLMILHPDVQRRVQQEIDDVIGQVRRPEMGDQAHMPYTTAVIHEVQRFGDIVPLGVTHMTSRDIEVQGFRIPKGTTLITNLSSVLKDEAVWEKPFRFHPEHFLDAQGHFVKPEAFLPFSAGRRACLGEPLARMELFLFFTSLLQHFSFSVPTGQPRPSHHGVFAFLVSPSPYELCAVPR

Compound	CC50 [1]	EC50 (WT HIV-1)	SI (WT HIV-1)	EC50 (HIV-1 mutant Y181C)	EC50 (HIV-1 mutant L100I)	IC50 (WT HIV-1 RT)	EC50 (HIV-1 mutant Y188L)	EC50 [2]	EC50 (HIV-1 mutant E138K)	EC50 (HIV-1 mutant K103N)	IC50 (CYP2D6)
Cc1cc(Oc2c(C(F)(F)F)ccn(Cc3n[nH]c(=O)n3C)c2=O)c2cc(F)c(Cl)cc2n1 [7ae]	92.9 ± 44 µM	11.7 ± 9.1 µM	7.92	–	–	–	–	–	–	–	–
Cn1c(Cn2ccc(C(F)(F)F)c(Oc3cncc(Br)c3)c2=O)n[nH]c1=O [7e]	> 280 µM	0.49 ± 0.12 µM	>573	0.85 ± 0.15 µM	0.68 ± 0.22 µM	0.74 ± 0.03 µM	39 ± 5.33 µM	12.3 ± 8.12 µM	0.62 ± 0.22 µM	0.95 ± 0.27 µM	–
Cn1c(Cn2ccc(C(F)(F)F)c(Oc3ccc(C(F)(F)F)nc3)c2=O)n[nH]c1=O [7r]	> 250 µM	> 250 µM	>1	–	–	–	–	–	–	–	–
Cc1cc(Oc2c(C(F)(F)F)ccn(Cc3n[nH]c(=O)n3C)c2=O)cnc1Br [7o]	> 272 µM	1.27 ± 0.36 µM	>214	–	–	–	–	–	–	–	–
Cn1c(Cn2ccc(C(F)(F)F)c(Oc3cncc4ccccc34)c2=O)n[nH]c1=O [7u]	277 ± 10.1 µM	0.89 ± 0.23 µM	309.52	1.56 ± 0.49 µM	0.5 ± 0.22 µM	4.38 ± 0.35 µM	> 250 µM	34 ± 13 µM	0.9 ± 0.29 µM	3.01 ± 1.42 µM	–
Cc1cc(Oc2c(C(F)(F)F)ccn(Cc3n[nH]c(=O)n3C)c2=O)c2c(Cl)c(F)ccc2n1 [7af]	81.5 ± 11.7 µM	33.3 ± 9.61 µM	2.45	–	–	–	–	–	–	–	–
Cc1ccc(Oc2c(C(F)(F)F)ccn(Cc3n[nH]c(=O)n3C)c2=O)c(C)n1 [7m]	> 250 µM	> 250 µM	<1	–	–	–	–	–	–	–	–
Cn1c(Cn2ccc(C(F)(F)F)c(Oc3cnc4ccccc4c3)c2=O)n[nH]c1=O [7ag]	> 250 µM	> 250 µM	>1	–	–	–	–	–	–	–	–
Cc1cc(Oc2c(C(F)(F)F)ccn(Cc3n[nH]c(=O)n3C)c2=O)c2cccc(F)c2n1 [7aa]	220 ± 44.4 µM	> 220 µM	<1	–	–	–	–	–	–	–	–
CCc1nc(C)ccc1Oc1c(C(F)(F)F)ccn(Cc2n[nH]c(=O)n2C)c1=O [7n]	299 ± 3.74 µM	> 250 µM	–	–	–	–	–	–	–	–	–
Cn1c(Cn2ccc(C(F)(F)F)c(Oc3cc(Cl)c4ncccc4c3)c2=O)n[nH]c1=O [7ak]	192 ± 42.9 µM	> 192 µM	<1	–	–	–	–	–	–	–	–
Cc1ccc(Oc2c(C(F)(F)F)ccn(Cc3n[nH]c(=O)n3C)c2=O)c(Br)n1 [7l]	253 ± 16.8 µM	> 250 µM	<1	–	–	–	–	–	–	–	–
Cc1cc(Oc2c(C(F)(F)F)ccn(Cc3n[nH]c(=O)n3C)c2=O)c2cccc(C)c2n1 [7ac]	151 ± 27.9 µM	> 151 µM	<1	–	–	–	–	–	–	–	–
Cn1c(Cn2ccc(C(F)(F)F)c(Oc3ccc(Cl)nc3)c2=O)n[nH]c1=O [7c]	> 311 µM	35.6 ± 10.3 µM	>9	–	–	–	–	–	–	–	–
COc1ccc2c(c1)[C@]13CCCC[C@@H]1[C@H](C2)N(C)CC3 [Dextromethorphan, reference compound]	–	–	–	–	–	–	–	–	–	–	0.0482 µM
Cn1c(Cn2ccc(C(F)(F)F)c(Oc3cc(Cl)cc(C#N)c3)c2=O)n[nH]c1=O [DOR, doravirine, reference compound]	293.24 ± 0.17 µM	0.013 ± 0.004 µM	–	0.025 ± 0.0023 µM	0.0066 ± 0.0017 µM	0.044 ± 0.005 µM	0.5 ± 0.15 µM	0.142 ± 0.057 µM	0.0075 ± 0.0026 µM	0.042 ± 0.0013 µM	–
Cn1c(Cn2ccc(C(F)(F)F)c(Oc3cccnc3Cl)c2=O)n[nH]c1=O [7b]	290 ± 24.1 µM	4.27 ± 0.75 µM	67.97	–	–	–	–	–	–	–	–
Cc1cc(Oc2c(C(F)(F)F)ccn(Cc3n[nH]c(=O)n3C)c2=O)cnc1F [7p]	> 250 µM	1.46 ± 0.54 µM	–	–	–	–	–	–	–	–	–
Cn1c(Cn2ccc(C(F)(F)F)c(Oc3cccc4ccncc34)c2=O)n[nH]c1=O [7x]	> 299 µM	1.23 ± 0.28 µM	>244	–	–	–	–	–	–	–	–

Compound	CC50 [1]	EC50 (WT HIV-1)	SI (WT HIV-1)	EC50 (HIV-1 mutant Y181C)	EC50 (HIV-1 mutant L100I)	IC50 (WT HIV-1 RT)	EC50 (HIV-1 mutant Y188L)	EC50 [2]	EC50 (HIV-1 mutant E138K)	EC50 (HIV-1 mutant K103N)	IC50 (CYP2D6)
Cn1c(Cn2ccc(C(F)(F)F)c(Oc3ccc4nc(Cl)ccc4c3)c2=O)n[nH]c1=O [7al]	172 ± 44.9 µM	46.7 ± 12.5 µM	3.68	–	–	–	–	–	–	–	–
Cc1ncccc1Oc1c(C(F)(F)F)ccn(Cc2n[nH]c(=O)n2C)c1=O [7i]	> 328 µM	6.76 ± 1.07 µM	>49	–	–	–	–	–	–	–	–
Cc1cc(Oc2c(C(F)(F)F)ccn(Cc3n[nH]c(=O)n3C)c2=O)c2ccccc2n1 [7z]	233 ± 32.1 µM	> 233 µM	<1	–	–	–	–	–	–	–	–
Cc1ncc(Oc2c(C(F)(F)F)ccn(Cc3n[nH]c(=O)n3C)c2=O)cn1 [7t]	> 250 µM	> 250 µM	>1	–	–	–	–	–	–	–	–
Cn1c(Cn2ccc(C(F)(F)F)c(Oc3cncc(Cl)c3)c2=O)n[nH]c1=O [7a]	> 311 µM	0.55 ± 0.23 µM	>563	1.79 ± 0.58 µM	0.93 ± 0.51 µM	1.14 ± 0.043 µM	122 ± 62.1 µM	18.3 ± 11.4 µM	0.61 ± 0.04 µM	1.22 ± 0.56 µM	–
Cn1c(Cn2ccc(C(F)(F)F)c(Oc3ccc(Br)nc3)c2=O)n[nH]c1=O [7g]	> 280 µM	197 ± 58.9 µM	>1	–	–	–	–	–	–	–	–
Cn1c(Cn2ccc(C(F)(F)F)c(Oc3cccc4nccnc34)c2=O)n[nH]c1=O [7y]	220 ± 35.5 µM	8.07 ± 1.41 µM	27.30	–	–	–	–	–	–	–	–
Cn1c(Cn2ccc(C(F)(F)F)c(Oc3cccnc3)c2=O)n[nH]c1=O [7s]	> 367 µM	1.22 ± 0.24 µM	>278	–	–	–	–	–	–	–	–
Cc1cc(C#N)cc(C)c1Oc1nc(Nc2ccc(C#N)cc2)nc(N)c1Br [ETR, etravirine, reference compound]	> 4.6 µM	0.0029 ± 0.002 µM	>1600	0.019 ± 0.009 µM	0.006 ± 0.004 µM	–	0.018 ± 0.008 µM	0.031 ± 0.009 µM	0.006 ± 0.001 µM	0.002 µM	–
COc1cncc(Oc2c(C(F)(F)F)ccn(Cc3n[nH]c(=O)n3C)c2=O)c1 [7q]	> 250 µM	7.33 ± 5.03 µM	>43	–	–	–	–	–	–	–	–
Cn1c(Cn2ccc(C(F)(F)F)c(Oc3ccc4ncccc4c3)c2=O)n[nH]c1=O [7ah]	> 299 µM	252 ± 5.75 µM	>1	–	–	–	–	–	–	–	–
Cn1c(Cn2ccc(C(F)(F)F)c(Oc3cccc4ncccc34)c2=O)n[nH]c1=O [7v]	278 ± 18.6 µM	4.48 ± 1.24 µM	62.10	–	–	–	–	–	–	–	–
Cc1ccncc1Oc1c(C(F)(F)F)ccn(Cc2n[nH]c(=O)n2C)c1=O [7k]	> 328 µM	1.53 ± 0.25 µM	>214	–	–	–	–	–	–	–	–
Cn1c(Cn2ccc(C(F)(F)F)c(Oc3ccc4cccnc4c3Br)c2=O)n[nH]c1=O [7am]	164 ± 25.5 µM	> 164 µM	<1	–	–	–	–	–	–	–	–
Cc1ccc(Oc2c(C(F)(F)F)ccn(Cc3n[nH]c(=O)n3C)c2=O)cn1 [7j]	> 328 µM	21.1 ± 5 µM	–	–	–	–	–	–	–	–	–
Cn1c(Cn2ccc(C(F)(F)F)c(Oc3ccc4cnccc4c3)c2=O)n[nH]c1=O [7ai]	> 299 µM	11.2 ± 2.83 µM	>27	–	–	–	–	–	–	–	–
Cn1c(Cn2ccc(C(F)(F)F)c(Oc3cnc(Cl)c(Cl)c3)c2=O)n[nH]c1=O [7d]	248 ± 28.2 µM	2.02 ± 0.88 µM	122.98	–	–	–	–	–	–	–	–
Cn1c(Cn2ccc(C(F)(F)F)c(Oc3cccnc3Br)c2=O)n[nH]c1=O [7f]	270.9 ± 1.77 µM	4.44 ± 0.94 µM	61.07	–	–	–	–	–	–	–	–
Cc1cncc(Oc2c(C(F)(F)F)ccn(Cc3n[nH]c(=O)n3C)c2=O)c1 [7h]	> 328 µM	0.53 ± 0.16 µM	>616	1.78 ± 0.1 µM	0.55 ± 0.33 µM	1.03 ± 0.14 µM	196 ± 12.1 µM	16.1 ± 7.33 µM	0.77 ± 0.04 µM	1.2 ± 0.18 µM	–
